A short description of experiment [1]: Growth inhibition of mouse BA/F3 cells transfected with JAK3 TEL domain after 24 hrs by Alamar Blue assay. The settings on record: BaF3, 24 h. The class given is functional, cell-based. In general terms: The colour change of resazurin is a common sign of viable cells or microbes.
The target in experiment [2] is Tyrosine-protein kinase JAK2 (Homo sapiens, UniProt O60674). Kind of experiment: Inhibition of JAK2 (unknown origin) using biotinylated TYK2 peptide as substrate after 60 mins.
Tyrosine-protein kinase JAK2, sequence (O60674 whole entry, the tested form may be a part): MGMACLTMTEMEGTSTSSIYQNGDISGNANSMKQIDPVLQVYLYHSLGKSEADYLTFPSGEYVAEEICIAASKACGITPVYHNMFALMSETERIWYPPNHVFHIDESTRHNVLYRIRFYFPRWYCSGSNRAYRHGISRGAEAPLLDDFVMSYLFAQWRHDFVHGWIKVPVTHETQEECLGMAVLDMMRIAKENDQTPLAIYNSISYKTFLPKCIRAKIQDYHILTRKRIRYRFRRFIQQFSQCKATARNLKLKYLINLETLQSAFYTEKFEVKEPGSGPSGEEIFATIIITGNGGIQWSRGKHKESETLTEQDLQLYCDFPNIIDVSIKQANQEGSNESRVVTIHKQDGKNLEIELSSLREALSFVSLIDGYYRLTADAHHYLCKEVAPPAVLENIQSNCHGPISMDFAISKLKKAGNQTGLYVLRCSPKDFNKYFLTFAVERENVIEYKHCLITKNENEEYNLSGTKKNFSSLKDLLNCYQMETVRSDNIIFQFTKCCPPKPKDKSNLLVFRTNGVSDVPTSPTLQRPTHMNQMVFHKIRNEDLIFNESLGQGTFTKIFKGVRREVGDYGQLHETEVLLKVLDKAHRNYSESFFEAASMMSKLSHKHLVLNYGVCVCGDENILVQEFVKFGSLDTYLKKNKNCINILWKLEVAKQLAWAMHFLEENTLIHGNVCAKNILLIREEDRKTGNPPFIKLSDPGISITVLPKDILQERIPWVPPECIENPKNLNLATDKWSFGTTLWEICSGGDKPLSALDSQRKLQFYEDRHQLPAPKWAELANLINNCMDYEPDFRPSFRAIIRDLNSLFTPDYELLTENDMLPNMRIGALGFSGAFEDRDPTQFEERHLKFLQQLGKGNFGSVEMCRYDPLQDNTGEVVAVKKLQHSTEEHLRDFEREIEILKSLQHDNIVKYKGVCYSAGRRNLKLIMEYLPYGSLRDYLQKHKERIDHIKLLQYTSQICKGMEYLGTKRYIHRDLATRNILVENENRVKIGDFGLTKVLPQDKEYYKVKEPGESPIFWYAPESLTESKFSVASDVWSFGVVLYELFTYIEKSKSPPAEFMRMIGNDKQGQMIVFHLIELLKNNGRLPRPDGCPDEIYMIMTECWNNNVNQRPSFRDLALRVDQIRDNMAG
Experiment [3] in a line: Growth inhibition of mouse BA/F3 cells transfected with JAK2 TEL domain after 24 hrs by Alamar Blue assay. In kind it is functional. The following applies: BaF3, 24 h.
The target of experiment [4] is T1, Tyrosine-protein kinase JAK3 (Homo sapiens, UniProt P52333).
T1 sequence (P52333 whole entry): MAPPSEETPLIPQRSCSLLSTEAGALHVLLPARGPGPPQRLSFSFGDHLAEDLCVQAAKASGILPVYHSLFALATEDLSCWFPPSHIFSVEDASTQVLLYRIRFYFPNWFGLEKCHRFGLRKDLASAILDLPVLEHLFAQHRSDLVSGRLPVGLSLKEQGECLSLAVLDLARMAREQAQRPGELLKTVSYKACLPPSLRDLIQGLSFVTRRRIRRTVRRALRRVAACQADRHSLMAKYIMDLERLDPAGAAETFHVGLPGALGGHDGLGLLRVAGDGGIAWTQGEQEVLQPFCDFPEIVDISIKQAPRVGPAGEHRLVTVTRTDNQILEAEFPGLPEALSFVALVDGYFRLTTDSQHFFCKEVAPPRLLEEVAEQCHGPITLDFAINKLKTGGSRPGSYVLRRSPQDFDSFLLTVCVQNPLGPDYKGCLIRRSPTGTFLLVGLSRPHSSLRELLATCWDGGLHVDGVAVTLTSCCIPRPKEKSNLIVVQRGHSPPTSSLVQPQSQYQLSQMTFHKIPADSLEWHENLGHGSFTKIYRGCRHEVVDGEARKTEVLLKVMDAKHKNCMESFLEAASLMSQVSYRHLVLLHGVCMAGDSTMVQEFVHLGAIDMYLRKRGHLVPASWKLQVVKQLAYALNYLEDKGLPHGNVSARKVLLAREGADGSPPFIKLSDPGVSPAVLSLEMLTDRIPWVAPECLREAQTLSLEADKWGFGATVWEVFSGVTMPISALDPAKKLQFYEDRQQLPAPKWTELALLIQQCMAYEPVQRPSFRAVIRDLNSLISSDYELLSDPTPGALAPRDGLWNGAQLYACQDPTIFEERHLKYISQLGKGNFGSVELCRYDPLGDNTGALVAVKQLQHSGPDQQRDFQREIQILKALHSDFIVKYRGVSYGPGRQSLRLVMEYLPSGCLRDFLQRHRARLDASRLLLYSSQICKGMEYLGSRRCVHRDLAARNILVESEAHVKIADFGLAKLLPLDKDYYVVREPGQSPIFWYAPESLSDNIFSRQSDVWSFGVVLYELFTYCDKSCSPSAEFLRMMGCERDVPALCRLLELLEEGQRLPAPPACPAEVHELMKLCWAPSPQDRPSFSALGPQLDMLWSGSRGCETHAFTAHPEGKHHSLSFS
The experiment is described as follows: Inhibition of JAK3 (unknown origin) using biotinylated poly-EY peptide as substrate after 60 mins by HTRF assay. In general terms: In TR-FRET formats the signal depends on donor and acceptor labels being close together.

For the next experiment, the species on record is Homo sapiens. The experiment is described as follows: Selectivity ratio of IC50 for JAK3 (unknown origin) to IC50 for JAK2 (unknown origin). The gist of the method: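 Jak2 and Jak3 enzyme IC50s determined at 5 mM ATP; the ratio is the Jak3 IC50 divided by the Jak2 IC50.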
The nature of experiment [5]: Growth inhibition of human UKE1 cells harboring JAK2 V617F mutant after 2 days by [3H]-thymidine incorporation assay. The class given is functional. (In general: Incorporation of labelled thymidine or its analogues reports DNA synthesis.)
The test system of a further experiment is SET-2. The experiment is described as follows: Growth inhibition of human SET2 harboring JAK2 V617F mutant after 24 hrs by Alamar Blue assay. The class given is functional. The following applies: SET-2, 24 h.

Take `Cc1cc(Nc2nc(O[C@@H](C)c3ccc(F)cn3)c(F)c(N3CCOCC3)n2)n[nH]1`: the figures for the GI50 in experiment [1] (read-out: GI50) and in experiment [3] were 0.24 µM and 0.016 µM, respectively. Further, the IC50 in experiment [2] came to 0.004 µM; in experiment [4], 0.087 µM.

Take `Cc1cc(Nc2nc(N[C@@H](C)c3ccc(F)cn3)c(F)c(N3CCS(=O)(=O)CC3)n2)n[nH]1`: the GI50 in experiment [1] (read-out: GI50) is 0.27 µM. Further, the IC50 in experiment [2] came to 0.003 µM; in experiment [4], 0.004 µM.

Regarding `Cc1cc(Nc2nc(N[C@@H](C)c3ncc(F)cn3)c(F)c(N3CCOCC3)n2)[nH]n1`, the IC50 was 0.003 µM in experiment [2] and 0.229 µM in experiment [4].

For `Cc1cc(Nc2nc(N[C@@H](C)c3ccc(F)cn3)c(Cl)c(N3CCOCC3)n2)[nH]n1`, the figures for the IC50 in experiment [2] and in experiment [4] were 0.006 µM and 0.262 µM, respectively.

For the molecule `Cc1cc(Nc2nc(N[C@@H](C)c3ncc(F)cn3)nc(N3CCOCC3)c2F)n[nH]1`, in the experiment filed under Homo sapiens, the Ratio IC50 was more than 10000.

With `Cc1cc(Nc2nc(O[C@@H](C)c3ncc(F)cc3F)c(F)c(N3CCOCC3)n2)n[nH]1`, the GI50 in experiment [1] (read-out: GI50) came to 0.43 µM; in experiment [5], 0.03 µM; in experiment [3] it was 0.01 µM; in the experiment with SET-2, 0.018 µM. Besides, the IC50 worked out at 0.004 µM in experiment [2] and 0.045 µM in experiment [4].

For `Cc1cc(Nc2cc(N3CCOCC3)nc(N[C@@H](C)c3ncc(F)cn3)n2)n[nH]1`, the Ratio IC50 in the experiment filed under Homo sapiens was more than 10.

With `COc1cc(Nc2nc(N[C@@H](C)c3ncc(F)cn3)c(F)c(N3CCOCC3)n2)n[nH]1`, the GI50 in experiment [1] (read-out: GI50) came out at 9.4 µM; in experiment [3], 0.16 µM. For the same molecule, the IC50 in experiment [2] came to 0.037 µM; in experiment [4], 11.2 µM.

`Cc1cc(Nc2nc(N[C@@H](C)c3ccc(F)cn3)c(F)c(N3CCNCC3)n2)n[nH]1` returned a GI50 in experiment [1] of 0.48 µM. Moreover, the concentration for half-maximal inhibition (IC50) in experiment [2] stood at 0.004 µM; in experiment [4], 0.03 µM.

Regarding `Cc1cnc(Nc2nc(N[C@@H](C)c3ncc(F)cn3)nc(N3CCOCC3)c2F)s1`, the values for the GI50 in experiment [1] (read-out: GI50) and in experiment [3] were 4.9 µM and 0.03 µM, respectively. For the same molecule, the results for the IC50 in experiment [2] and in experiment [4] were 0.025 µM and more than 30 µM, respectively.

In the case of `Cc1cc(Nc2nc(N[C@@H](C)c3ccc(F)cn3)c(F)c(N3CCOCC3)n2)n[nH]1`, the GI50 was found to be 0.85 µM in experiment [1] (read-out: GI50) and 0.019 µM in experiment [3]. Also, the IC50 in experiment [2] was 0.006 µM; in experiment [4], 0.262 µM.

As for `Cc1cc(Nc2nc(N[C@@H](C)c3ccc(F)cn3)c(F)c(N3CCN(C)CC3)n2)n[nH]1`, the GI50 in experiment [1] (read-out: GI50) worked out at 0.38 µM. Also, in experiment [4], the IC50 turned out to be 0.015 µM.

Turning to `Cc1cc(Nc2nc(N[C@@H](C)c3ncc(F)cn3)c(F)c(N3CCOCC3)n2)n[nH]1`, the GI50 in experiment [1] (read-out: GI50) amounted to 0.39 µM; in experiment [3], 0.015 µM. In addition, in the experiment listed under Homo sapiens, the Ratio IC50 was determined as 76.

As to `Cc1cc(Nc2nc(N[C@@H](C)c3ccc(F)cn3)c(F)c(N3CCN(S(C)(=O)=O)CC3)n2)n[nH]1`, the concentration for 50% growth inhibition (GI50) in experiment [1] was 0.05 µM. Besides, the IC50 in experiment [2] came to 0.003 µM; in experiment [4], 0.02 µM.

Turning to `Cc1cc(Nc2nc(N[C@@H](C)c3ncc(F)cn3)cc(N3CCOCC3)n2)n[nH]1`, the figures for the IC50 in experiment [2] and in experiment [4] were 0.005 µM and 0.095 µM, respectively. Moreover, it took 0.058 µM to inhibit growth in experiment [3] by half (GI50).

Usually GI50 stands for the concentration giving 50% growth inhibition. For orientation: IC50 means the concentration needed to halve the response being measured. A low value points to greater potency.

The values above are taken from ChEMBL document CHEMBL2380256, “Discovery of novel Jak2-Stat pathway inhibitors with extended residence time on target” (Bioorg Med Chem Lett, 2013).
